# Most compounds without a hit are left out; they make up all but 1.8% or so of the library.
# M5 ag – CHRM5 agonism in calcium assay; P08912; CHO-K1 hM5 cells, Fluo-8 calcium fluorescence; 0% DMSO wells, 100% maximal acetylcholine response; activation, % at 3 µM; 360,000 tested, 0.19% active; AID 624037;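 active = activation above the run's mean over test compounds plus 3 SD, cut at about 23% in these data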;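 also: signal is peak over basal fluorescence ratio across the kinetic read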
# Target sequence (P08912 whole entry, looked up): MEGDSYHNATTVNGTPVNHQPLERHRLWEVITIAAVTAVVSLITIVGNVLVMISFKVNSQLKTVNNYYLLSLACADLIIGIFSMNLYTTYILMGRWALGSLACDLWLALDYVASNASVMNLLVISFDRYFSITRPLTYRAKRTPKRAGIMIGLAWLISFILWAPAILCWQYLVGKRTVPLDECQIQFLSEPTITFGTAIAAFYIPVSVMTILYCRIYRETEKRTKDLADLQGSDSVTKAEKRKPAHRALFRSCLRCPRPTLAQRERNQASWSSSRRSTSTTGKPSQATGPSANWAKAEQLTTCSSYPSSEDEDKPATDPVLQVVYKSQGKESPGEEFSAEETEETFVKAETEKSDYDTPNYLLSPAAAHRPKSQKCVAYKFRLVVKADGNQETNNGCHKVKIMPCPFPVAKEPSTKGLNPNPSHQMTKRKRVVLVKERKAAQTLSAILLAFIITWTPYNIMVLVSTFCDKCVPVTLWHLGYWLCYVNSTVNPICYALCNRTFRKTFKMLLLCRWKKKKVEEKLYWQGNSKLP
# CHRM5 antagonist – CHRM5 antagonism in calcium assay | P08912 | CHO-hM5 cells, Fluo-8 calcium fluorescence, ACh EC80 | inhibition, % at 3 µM | 360,000 tested, 0.59% active | AID 624040;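 active = inhibition above a per-plate cutoff, the mean of that plate's test compounds plus 3 SD, cut at about 27% in these data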;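 also: 0% = acetylcholine EC80 with DMSO and 100% = DMSO without agonist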
# CHRM4 agonist – CHRM4 agonism in calcium assay. P08173. activation, % at 3 µM. CHO-K1 hM4/Gqi5, Fluo-8 calcium fluorescence; vehicle 0%, full acetylcholine response 100%. 360,000 tested, 0.14% active;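 active = activation above the run mean over all test wells plus 3 SD, cut at about 32% in these data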;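 also: peak over basal fluorescence ratio per well then scaled between controls; 0% = DMSO wells and 100% = acetylcholine at EC100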
# M4 antag – antagonists of human muscarinic M4 receptor (CHRM4) | P08173 | CHO-hM4 cells, ACh EC80, Fluo-8 calcium fluorescence | inhibition, % at 3 µM | 360,000 tested, 0.73% active;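 active = inhibition above its plate's cutoff, the mean inhibition of sample wells plus 3 SD, cut at about 27% in these data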;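 also: 0% = acetylcholine EC80 with DMSO and 100% = DMSO without agonist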
# CHRM5 PAM – potentiates acetylcholine response at human M5 receptor; P08912; CHO-K1 hM5, Fluo-8 calcium, ACh EC20 PAM; 0% = ACh EC20, 100% = ACh EC100; activation, % at 3 µM; 360,000 tested, 0.3% active;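 active = activation above the run cutoff, the mean activation of all test compounds plus 3 SD, cut at about 18% in these data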
#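 Probe or stimulus: acetylcholine, EC20 level; Assay system: human M5 receptor in CHO-K1 cells; Schedule: compound preincubation 140 s before EC20 acetylcholine addition; Technique: intracellular calcium via Fluo-8 fluorescence; Dosing: single-point, 3 µM nominal; Read-out basis: percent activation from peak-over-basal fluorescence ratio, scaled EC20-to-EC100 acetylcholine; Repeats: one well per compound, no replicates.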
# CHRM4 PAM – potentiates acetylcholine response at human M4 receptor. P08173. CHO-K1 hM4/Gqi5, Fluo-8 calcium fluorescence, ACh EC20; 0% = ACh EC20, 100% = maximal ACh. activation, % at 3 µM. 360,000 tested, 0.4% active. AID 624126;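 active = activation above its plate's cutoff, the mean activation of sample wells plus 3 SD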
# Active calls of the source: *.
SMILES,M5 ag,CHRM5 antagonist,CHRM4 agonist,M4 antag,CHRM5 PAM,CHRM4 PAM
CC(C)C(=O)Nc1cccc(C(=O)N2CCCCC2C)c1 (centres undefined),1.1,-14.8,0.4,-16.7,21.0*,5.6
O=C(Nc1cccc(C(=O)Nc2cccc(Br)c2)c1)c1ccccc1,7.5,29.9*,22.7,17.7,-27.4,-11.4
COCC(=O)N[C@H]1CC[C@@H](CC(=O)OC)O[C@@H]1CO,0.8,5.1,0.6,-4.5,0.0,1.8
O=C(Nc1ccccc1)C(=O)Nc1ccc2c(c1)N(C(=O)C1CC1)CCC2,1.7,-4.5,6.8,-12.3,0.5,17.4*
O=C(NC(=S)N1CCCC1)c1ccc(Cl)cc1,-3.2,11.7,0.7,-10.6,-7.3,6.1
CC(C)C[C@H](NC(=O)c1nc[nH]c1C(=O)NCCCCCNC(=O)OC(C)(C)C)C(=O)OC(C)(C)C,-5.6,-3.3,4.1,49.7*,-20.6,-13.7
CCCCSCCCNC(=S)Nc1ccccc1C,-2.2,3.3,1.3,5.9,8.5,-3.8
CC(C)(C)c1nnc(NC(=O)Nc2ccc(Cl)cc2)s1,3.1,14.2,1.2,-1.2,-4.5,-7.5
Cc1onc(C(=O)NC(C)c2ccccc2)c1[N+](=O)[O-] (centres undefined),-2.7,1.2,0.1,2.9,-4.9,3.4
COC(=O)c1ccc(OCCN2CCCCCC2)cc1,-9.7,7.1,-0.1,18.6,-5.5,-17.6
N=c1c2ccccc2nc2n1CCCCCCCCCCC2,3.5,15.5,33.8*,23.2,-28.2,-8.8
O=C(OCc1ccccc1)N(CCCCN(CCCNCc1ccccc1)C(=O)OCc1ccccc1)CCCNCc1ccccc1,-9.8,20.9,26.4,65.4*,-14.3,-10.9
Cc1ccc(O)c(NC(=O)c2cc(-c3ccccc3Cl)on2)c1,-7.5,27.6*,-0.4,3.8,-9.5,-5.8
Cc1ccc(N(Cc2cc(=O)[nH]c3ccccc23)C(=O)C(C)C)c(C)c1,0.4,6.2,-0.6,46.0*,-0.2,-10.6
c1coc(CN(Cc2ccco2)c2ncnc3c2oc2ccccc23)c1,4.0,31.5*,7.3,36.8*,-22.5,-23.1
COC(=O)[C@]12CCCCC=C1N(CCc1ccc(OC)c(OC)c1)C(=O)[C@H](CC(=O)NCc1cccc(C(F)(F)F)c1)C2,4.4,6.0,26.7,-5.7,-13.6,-2.1
Cc1scc2c1N(C(=O)CN1CCN(C)CC1)c1ccccc1NC2=O,-1.4,98.9*,0.8,98.1*,-18.3,-17.6
CCC(C)NC(=O)C1c2ccccc2C(=O)N1Cc1ccc(OC)cc1OC (centres undefined),1.9,-9.2,0.7,-2.6,2.7,1.1
O=c1c(Cl)c(Cl)cnn1Cc1nnc(-c2ccccc2Br)o1,80.3*,100.5*,119.6*,98.9*,-21.1,-24.5
C/C(CC1CC2=C(CC1(C)C)C(C)(C)CCC2)=N\NC(N)=S (centres undefined),3.6,0.0,0.8,5.3,2.2,42.9*
Cc1cc(C)c(NC(=O)CNC(=O)c2cc(C3CC3)nn2-c2ccccc2)c(C)c1,-1.3,0.8,0.9,-14.3,9.4,0.4
COC(=O)c1cn(Cc2ccccc2C)nn1,-2.1,-7.7,1.8,-6.5,7.4,22.2*
O=S(=O)(Cc1ccccc1)N1CCN(C/C=C/c2ccccc2)CC1,-4.7,4.8,0.6,9.3,-2.6,-6.2
COc1ccc(NC2=C(Cl)C(=O)N(c3ccccc3)C2=O)c(OC)c1,1.5,-2.6,2.4,-3.5,-1.2,-6.4
Cn1cc(C(=O)c2cccc(Cl)c2)cc1C#N,-2.0,-2.7,5.7,5.7,1.0,26.3*
SMILES,M5 ag,CHRM5 antagonist,CHRM4 agonist,M4 antag,CHRM5 PAM,CHRM4 PAM
CCOC(=O)C1CCCN(C(=S)Nc2cc(C)cc(C)c2)C1 (centres undefined),28.4*,14.9,1.3,-7.3,-15.5,7.7
Cc1ccc(OCc2ccc(C(=O)NNC(=S)NCC3CCCO3)o2)c([N+](=O)[O-])c1 (centres undefined),-0.9,-21.5,1.6,-3.4,18.5*,4.9
COc1ccc(CNC(=O)C2CCC(=O)N(CCCN3CCCC3=O)C2)c(OC)c1 (centres undefined),0.6,3.0,0.9,-1.1,-1.7,-8.4
Cc1ccc(Sc2c([N+](=O)[O-])c(C)nn2C)cc1,-20.0,27.8*,-0.4,62.9*,-32.6,-63.0
Cc1ccc(NC(=O)CN(C)CC(=O)N(CC(C)C)c2c(N)n(CC(C)C)c(=O)[nH]c2=O)c(C)c1,2.7,2.3,1.6,-4.5,6.2,7.8
CC1(C)CN=C(NC2CCCCC2)S1,-6.5,10.8,0.7,42.8*,-9.2,-14.3
O=C(NCc1ccc(F)cc1)c1cc(C2CCCN(C(=O)c3ccccn3)C2)on1 (centres undefined),1.7,-5.7,0.6,-11.4,1.2,-1.4
C=CCn1c(C)cc(C(=O)CSc2nc3ccccc3[nH]2)c1C,10.7,20.3,29.0,28.9*,-23.1,-15.3
N=c1sccn1CC(=O)NCCc1ccc(Cl)cc1Cl,-7.3,6.9,0.5,35.0*,-9.3,-18.2
Cc1ccnc(NS(=O)(=O)c2ccc(NS(=O)(=O)c3ccccc3)cc2)n1,1.2,-6.3,0.7,6.3,23.3*,6.7
COc1cc(-c2ccc(N3C(c4ccsc4)=Cc4ccc(F)cc4C3c3c[nH]c4ccc(C#N)cc34)cc2)cc(OC)c1OC (centres undefined),1.8,-0.6,1.3,-2.3,-8.4,5.3
CCCc1cc(=O)n2[nH]c(NC(=O)c3ccco3)nc2n1,-0.3,0.4,0.2,-24.1,3.5,14.5*
O=C(NC1CC1)c1ccc2sc([C@@H]3O[C@H](CO)[C@H](O)[C@H](O)[C@H]3O)nc2c1,0.7,-3.1,-0.2,11.7,2.2,-2.0
CC(=O)Nc1ccc(-c2csc(Nc3cc(C)ccn3)n2)cc1,4.2,-5.7,6.7,1.6,-1.2,1.9
COc1ccccc1C(=O)Nc1nnc([C@H]2C[C@H](O)[C@@H](CO)O2)s1,0.7,-3.8,0.9,-7.5,3.4,7.6
Cc1sc2ncnc(NCC(c3ccco3)N3CCCC3)c2c1C (centres undefined),-7.0,15.4,2.1,39.7*,-20.5,-22.6
CN(CC(=O)Nc1cccc(F)c1)C(=O)c1cc(S(=O)(=O)N(C)C)ccc1N1CCCC1,2.3,1.0,8.1,-1.3,-2.6,-0.2
Cc1cc(C)c2c(n1)sc1c(N3CCN(C)CC3)ncnc12,-0.3,8.2,1.4,17.3,-1.3,24.9
NCCCC[C@@H](C(=O)NCCCCCCCCCCC(=O)N1CCNCC1)n1cc(CCCC(=O)O)nn1,-1.7,14.9,0.4,-3.0,-6.6,3.1

# Bioassay records as filed in PubChem BioAssay.
